Data reported in article PMC6318406 (Asian Pacific Journal of Cancer Prevention : APJCP, 2018).
Entries after “also recorded” stand apart in the source; their conditions may differ. Marks after values point to notes of the source that are not given here.

Legend:
Type in all cases: in vivo, rat
endoglin (ENG) = experiment: Serum endoglin; details: HCC afflicted rats, 50 mg/kg b.wt orally daily for 5 weeks; mean ± SE
In short: (§1)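 Female Wistar rats, 170-200 g, 10/group. HCC induced by oral NDEA in 0.9% saline, 20 mg/kg five times weekly for 4 weeks, then 10 mg/kg five times weekly for 1 week. Saline-dosed healthy and untreated HCC groups. Overnight fast after the last dose. Retro-orbital blood drawn under ether and clotted 45 min at room temperature. Serum spun at 1,800 x g for 15 min at 4°C and stored at -20°C. Rat ELISA kits. Mean ± SE; ANOVA with Tukey test.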

[1] = test system: heat shock protein-70 (HSP-70); experiment: Serum heat shock protein-70; details: HCC afflicted rats, 50 mg/kg b.wt orally daily for 5 weeks; mean ± SE
In short: as §1

[2] = test system: β-cell leukemia/lymphoma 2 (Bcl-2); experiment: Serum Bcl-2 by ELISA in NDEA-induced HCC rats; details: HCC afflicted rats, 50 mg/kg b.wt orally daily for 5 weeks
In short: as §1

[3] = Oral pharmacokinetic study in normal rats
pro-caspase 3 = experiment: Serum pro-caspase 3 by ELISA in NDEA-induced HCC rats; details: HCC afflicted rats, 50 mg/kg b.wt orally daily for 5 weeks
In short: as §1

lipocalin-2 (LCN-2) = experiment: Serum lipocalin-2; details: HCC afflicted rats, 50 mg/kg b.wt orally daily for 5 weeks
In short: as §1

[4] = Oral pharmacokinetic study in HCC-induced rats; details: serum
In short: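 HCC induced by oral NDEA (20 mg/kg five times weekly for 4 weeks, then 10 mg/kg for 1 week). Rats (n=6) were fasted 12 h, then given one oral 50 mg/kg dose of free or nanocomposite test compound. Serum was sampled 0.083–24 h, spiked with pyrogallol and extracted into ethyl acetate. Measured by C18 HPLC at 280 nm; non-compartmental analysis, ke from terminal log-linear slope, MRT = AUMC/AUC.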

alpha-fetoprotein (AFP) = experiment: Serum alpha-fetoprotein; details: HCC afflicted rats, 50 mg/kg b.wt orally daily for 5 weeks; mean ± SE
In short: as §1

[5] = test system: hepatocellular carcinoma (HCC) afflicted rats; experiment: Histological examination of liver tissue sections; details: 50 mg/kg b.wt orally daily for 5 weeks, H and E stain
[6] = normal rats, single dose 50 mg/kg p.o., serum
[7] = normal rats, single dose 50 mg/kg p.o., serum, 50 mg/kg

AUMC [3, 6]: 2.03 ± 0.44 µg·mL/h
AUMC last [3, 6]: 1.3 ± 0.13 µg·mL/h
Duration of action ([3]; normal rats, single dose 50 mg/kg p.o., serum concentration-time profile): approximately 1 hr
C max [3, 7]: 1570 ± 108 ng/mL
MRT [3, 7]: 1.063 ± 0.155 h
AUC(0-inf) ([3]; rat, serum, po, 50 mg/kg): 1890 ± 130 ng·h/mL
AUC(0-t) ([3]; rat, serum, po, 50 mg/kg): 1640 ± 45 ng·h/mL
Tmax ([3]; rat, serum, po, 50 mg/kg): 0.46 ± 0.085 h
half-life ([3]; rat, serum, po, 50 mg/kg): 0.62 ± 0.09 h
Cmax ([3]; rat, serum, po, 50 mg/kg, C max, normal rats, single dose 50 mg/kg p.o.): 1590 ng/mL
MRT ([3]; rat, serum, po, 50 mg/kg, MRT, normal rats, single dose 50 mg/kg p.o.): 1.06 h
AUMC last ([4]; HCC-afflicted rats, single dose 50 mg/kg p.o.): 1.55 ± 0.014 µg·mL/h
AUC(0-inf) ([4]; rat, po, 50 mg/kg): 1670 ± 40 ng·h/mL
AUC(0-t) ([4]; rat, po, 50 mg/kg): 1340 ± 194 ng·h/mL
MRT ([4]; rat, po, 50 mg/kg): 1.43 ± 0.34 h
half-life ([4]; rat, po, 50 mg/kg): 1.4 ± 0.32 h
SMILES: O=C(O)c1cc(O)c(O)c(O)c1 [GA, 3,4,5-trihydroxy benzoic acid]
Serum ENG (endoglin (ENG)): 4.16 ± 0.14^b ng/ml
Serum HSP-70 [1]: 43.56 ± 0.8426^b ng/ L
Change in serum Bcl-2 with respect to the HCC group [2]: -32.9%
Change in serum pro-caspase 3 with respect to the HCC group (pro-caspase 3): -60.5%
Change in serum LCN-2 with respect to the HCC group (lipocalin-2 (LCN-2)): -34.8%
Serum AFP (alpha-fetoprotein (AFP)): 41.19 ± 0.83^b ng/ml
Histopathological findings in liver tissue section [5]: markedly recovered the anaplastic changes in the rat liver tissues; also recorded: congestion in the portal vein, multiple newly formed bile ducts and inflammatory cells infiltration in between at the portal area; also recorded: focal aggregations of mononuclear leucocytes inflammatory cells were detected in the hepatic parenchyma
